Data published in ChEMBL document CHEMBL1123658, “1-(2-pyridinyl)piperazine derivatives with antianaphylactic, antibronchospastic, and mast cell stabilizing activities” (J Med Chem, 1987).

Tests used:
[1] = In vivo toxic effect was determined in mouse after intraperitoneal administration with 10% aqueous acacia gum; value ranges from 1.35-1.82; format: toxicity, organism-based; details: ip
Summary of the method: (§1)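 Female albino mice (20-30 g), 10 animals per dose, dosed intraperitoneally with compound in solution or suspension; compounds tested as salts unless noted. Mortality was recorded over 7 days.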

Cavia porcellus = experiment: Antibronchospatic activity determined by histamine stimulated bronchospasm inhibition in guinea pigs after(i.v.) administration; format: functional, Bronchiole
Summary of the method: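 Guinea pigs, Konzett–Rössler preparation. Bronchospasm was induced with histamine. Compound was given iv (1 mL/kg) 1 min before the agonist, dissolved in saline or saline with slight excess HCl or CH3SO3H (pH 3.5–4). Three doses were tested in duplicate, chosen to give 20–90% inhibition. ID75 was read graphically from log dose–response curves.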

Rattus norvegicus [2] = experiment: Rat PCA Test(50% inhibition of spot areas)in the female albino rats after (ip) administration in 10% aqueous acacia gum; format: functional; details: read-out: ID50 (the source's name)
Summary of the method: (§2)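 Female albino rats (200–250 g) received intradermal ventral injections of rat anti-egg-albumin antiserum; donors were raised with egg albumin im plus H. pertussis ip, and serum was taken at 12 days. 24 h later, compound was given ip in 10% acacia gum (10 mL/kg), 10 rats/group. Challenge 30 min later was iv 0.3% egg albumin plus 1% Evans blue. Blued areas were measured 30 min after challenge.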

Rattus norvegicus [3] = experiment: Inhibition of mast cell degranulation was assessed in female albino rats at a dose of 32 umol/kg iv; format: functional
Rattus norvegicus [4] = experiment: Rat PCA Test(50% inhibition of spot areas)in the female albino rats after (ip) administration in 10% aqueous acacia gum; value ranges from 40-122; format: functional; details: read-out: ID50 (the source's name); summary of the method: as §2
[5] = In vivo toxic effect was determined in mouse after oral administration with 10% aqueous acacia gum; value ranges from 1.72-3.90; format: toxicity, organism-based
Summary of the method: (§3)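 Female albino mice, 20-30 g. Compound given orally as solution or suspension in 10% aqueous acacia gum, 10 animals per dose. Deaths recorded over 7 days.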

[6] = In vivo toxic effect was determined in mouse after intraperitoneal administration with 10% aqueous acacia gum; value ranges from 0.96-1.77; format: toxicity, organism-based; details: ip; summary of the method: as §1
Rattus norvegicus [7] = experiment: Rat PCA Test(50% inhibition of spot areas)in the female albino rats after oral administration in 10% aqueous acacia gum; value ranges from 119-331; format: functional; details: read-out: ID50 (the source's name)
Summary of the method: (§4)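 Female rats (200-250 g) were passively sensitized by ventral intradermal anti-egg-albumin antiserum. This was raised in rats by intramuscular 1% egg albumin plus ip H. pertussis vaccine, with serum taken at 12 days. After 24 h, groups of 10 were dosed orally with compound or vehicle (10 mL/kg). At 60 min, iv challenge used 0.3% egg albumin with 1% Evans blue. Blued areas were measured after 30 min.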

[8] = In vivo toxicity in mouse after oral administration with 10% aqueous acacia gum; format: organism-based; summary of the method: as §3
Mus musculus = experiment: In vivo toxic effect was determined in mouse after intraperitoneal administration with 10% aqueous acacia gum; NA means poorly absorbed; format: toxicity, organism-based; details: ip; summary of the method: as §1
[9] = In vivo toxic effect was determined in mouse after intraperitoneal administration with 10% aqueous acacia gum; value ranges from 0.56-0.94; format: toxicity, organism-based; details: ip; summary of the method: as §1
Rattus norvegicus [10] = experiment: Rat PCA Test(50% inhibition of spot areas)in the female albino rats after (ip) administration in 10% aqueous acacia gum; value ranges from 164-246; format: functional; details: read-out: ID50 (the source's name); summary of the method: as §2
Rattus norvegicus [11] = experiment: Rat PCA Test(50% inhibition of spot areas)in the female albino rats after oral administration in 10% aqueous acacia gum; format: functional; details: read-out: ID50 (the source's name); summary of the method: as §4
Rattus norvegicus [12] = experiment: Rat PCA Test(50% inhibition of spot areas)in the female albino rats after (ip) administration in 10% aqueous acacia gum; value ranges from 128-203; format: functional; details: read-out: ID50 (the source's name); summary of the method: as §2
[13] = In vivo toxic effect was determined in mouse after oral administration with 10% aqueous acacia gum; value ranges from 4.50-5.90; format: toxicity, organism-based; summary of the method: as §3
Rattus norvegicus [14] = experiment: Rat PCA Test(50% inhibition of spot areas)in the female albino rats after oral administration in 10% aqueous acacia gum; value ranges from 161-222; format: functional; details: read-out: ID50 (the source's name); summary of the method: as §4
Rattus norvegicus [15] = experiment: Inhibition of mast cell degranulation was assessed in female albino rats at a dose of 50 umol/kg iv; format: functional
[16] = In vivo toxic effect was determined in mouse after oral administration with 10% aqueous acacia gum; value ranges from 3.08-6.27; format: toxicity, organism-based; summary of the method: as §3
Rattus norvegicus [17] = experiment: Rat PCA Test(50% inhibition of spot areas)in the female albino rats after (ip) administration in 10% aqueous acacia gum; value ranges from 145-288; format: functional; details: read-out: ID50 (the source's name); summary of the method: as §2
Rattus norvegicus [18] = experiment: Rat PCA Test(50% inhibition of spot areas)in the female albino rats after ip administration in 10% aqueous acacia gum; Value ranges from (6-147).; details: read-out: ID50 (the source's name)
[19] = In vivo toxic effect was determined in mouse after intraperitoneal administration with 10% aqueous acacia gum; value ranges from 0.27-0.43; format: toxicity, organism-based; details: ip; summary of the method: as §1
Rattus norvegicus [20] = experiment: Rat PCA Test(50% inhibition of spot areas)in the female albino rats after ip administration in 10% aqueous acacia gum; format: functional; details: read-out: ID50 (the source's name)
Summary of the method: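 Antiserum came from female rats given 1% egg albumin in 0.9% NaCl intramuscularly plus Haemophilus pertussis vaccine (2 × 10^10 organisms) intraperitoneally, and was collected 12 days later. Recipient rats (200-250 g) got it intradermally at a ventral site. After 24 h, groups of 10 received vehicle or compound ip. At 30 min they were challenged iv with 0.3% egg albumin plus 1% Evans blue. Blued skin areas were measured 30 min later.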

[21] = In vivo toxic effect was determined in mouse after intraperitoneal administration with 10% aqueous acacia gum; value ranges from 0.39-0.76; format: toxicity, organism-based; details: ip; summary of the method: as §1
[22] = In vivo toxic effect was determined in mouse after oral administration with 10% aqueous acacia gum; value ranges from 0.97-1.87; format: toxicity, organism-based; summary of the method: as §3
Rattus norvegicus [23] = experiment: Rat PCA Test(50% inhibition of spot areas)in the female albino rats after (ip) administration in 10% aqueous acacia gum; value ranges from 35-79; format: functional; details: read-out: ID50 (the source's name); summary of the method: as §2
[24] = In vivo toxic effect was determined in mouse after intraperitoneal administration with 10% aqueous acacia gum; value ranges from 0.97-2.74; format: toxicity, organism-based; details: ip; summary of the method: as §1
Rattus norvegicus [25] = experiment: Rat PCA Test(50% inhibition of spot areas)in the female albino rats, using Goose and Blair method by dissolving or suspended the compound in 10% aqueous acacia gum and administered perorally.; Value ranges from (26-199); format: functional; details: po, read-out: ID50 (the source's name); summary of the method: as §4
[26] = In vivo toxic effect was determined in mouse after intraperitoneal administration with 10% aqueous acacia gum; value ranges from 0.41-0.93; format: toxicity, organism-based; details: ip; summary of the method: as §1
[27] = In vivo toxic effect was determined in mouse after oral administration with 10% aqueous acacia gum;Value ranges from(1.30-1.80); format: toxicity, organism-based; summary of the method: as §3
Rattus norvegicus [28] = experiment: Rat PCA Test(50% inhibition of spot areas)in the female albino rats after (ip) administration in 10% aqueous acacia gum; Value ranges from(42-57); format: functional; details: read-out: ID50 (the source's name); summary of the method: as §2

COC(=O)CC(C)N1CCN(c2ccccn2)CC1.O=C(O)/C=C\C(=O)O.O=C(O)/C=C\C(=O)O (stereo not given)
LD50 [1]: 1350 µmol/kg
ID75 (Cavia porcellus): 2.37 µM/kg
ED50 (Rattus norvegicus [2]): > 404 µmol/kg

Cl.Cl.O=C(CCN1CCN(c2ccccn2)CC1)Nc1ccccc1Cl
inhibition in vivo at 32 µmol/kg (Rattus norvegicus [3]): 0%
ED50 (Rattus norvegicus [4]): 70 µmol/kg
LD50 [5]: 2640 µmol/kg
LD50 [6]: 1290 µmol/kg
ED50 (Rattus norvegicus [7]): 199 µmol/kg

O=C(CCN1CCN(c2ccccn2)CC1)Nc1ccc(NC(=O)Nc2ccccc2)cc1
ID75 (Cavia porcellus): 0.31 µM/kg
ED50 (Rattus norvegicus [2]): > 225 µmol/kg
LD50 [8]: > 6700 µmol/kg

NS(=O)(=O)c1ccc(NC(=O)CCN2CCN(c3ccccn3)CC2)cc1
ID75 (Cavia porcellus): 0.19 µM/kg
LD50 (Mus musculus): Not Active
ED50 (Rattus norvegicus [2]): > 257 µmol/kg
LD50 [8]: > 7700 µmol/kg

Cc1cc(C)c(C)c(NC(=O)CN2CCN(c3ccccn3)CC2)c1C
LD50 [9]: 650 µmol/kg
ID75 (Cavia porcellus): >23.5 µM/kg
ED50 (Rattus norvegicus [2]): > 212 µmol/kg

NC(=O)Nc1ccc(NC(=O)CCN2CCN(c3ccccn3)CC2)cc1
ED50 (Rattus norvegicus [10]): 194 µmol/kg
ID75 (Cavia porcellus): 0.25 µM/kg
ED50 (Rattus norvegicus [11]): > 271 µmol/kg
LD50 [8]: > 8100 µmol/kg

Cl.Cl.O=C(CCN1CCN(c2ccccn2)CC1)Nc1ccc(O)cc1
ED50 (Rattus norvegicus [12]): 161 µmol/kg
ID75 (Cavia porcellus): 0.49 µM/kg
LD50 [13]: 5200 µmol/kg
LD50 (Mus musculus): Not Active
ED50 (Rattus norvegicus [14]): 189 µmol/kg
inhibition in vivo at 50 µmol/kg (Rattus norvegicus [15]): 64%

COc1cccc(N2CCN(CCC(=O)Nc3ccc([N+](=O)[O-])cc3)CC2)n1.Cl
ID75 (Cavia porcellus): 0.16 µM/kg
LD50 [16]: 4390 µmol/kg
ED50 (Rattus norvegicus [17]): 204 µmol/kg

Cc1c(C)c([N+](=O)[O-])c(C)c(C)c1C(=O)NCCN1CCN(c2ccccn2)CC1.Cl.Cl
ED50 (Rattus norvegicus [18]): 30 µmol/kg
LD50 [19]: 320 µmol/kg

Cc1cc(N)cc(C)c1C(=O)NCCN1CCN(c2ccccn2)CC1.Cl
ED50 (Rattus norvegicus [20]): > 167 µmol/kg
ID75 (Cavia porcellus): 5.27 µM/kg
LD50 [21]: 550 µmol/kg

O=C(CCN1CCN(c2ccccn2)CC1)Nc1ccccc1
inhibition in vivo at 32 µmol/kg (Rattus norvegicus [3]): 12%
LD50 [22]: 1350 µmol/kg
ED50 (Rattus norvegicus [23]): 53 µmol/kg
LD50 [24]: 1160 µmol/kg
ED50 (Rattus norvegicus [25]): 72 µmol/kg

CC(=O)c1ccc(NC(=O)CCN2CCN(c3ccccn3)CC2)cc1.Cl.Cl
ID75 (Cavia porcellus): 0.02 µM/kg
LD50 [26]: 480 µmol/kg
LD50 [27]: 1500 µmol/kg
ED50 (Rattus norvegicus [28]): 49 µmol/kg
